Published values of several laboratories.
Lines come from different studies, so protocols differ.
ALK: ALK tyrosine kinase receptor (ALK, Homo sapiens, UniProt Q9UM73)
ALK L1196M: ALK tyrosine kinase receptor (ALK, Homo sapiens, UniProt Q9UM73, L1196M)
ALK C1156Y: ALK tyrosine kinase receptor (ALK, Homo sapiens, UniProt Q9UM73, C1156Y)

| SMILES | target | assay | setting | quantity | value |
| --- | --- | --- | --- | --- | --- |
| Cc1cnc(NC2CCOCC2)nc1-n1cnc(C(=O)NC(CN)c2cc(F)cc(Cl)c2)c1 (stereo not shown) | ALK | enzyme activity, inhibitor, radiometric | 1 µM | remaining activity | 122% |
| CN1CCN(c2cnc3c(C4CCN(C(=O)c5ccc(OC(F)(F)F)cc5N)CC4)ncnc3c2)CC1 | ALK | cell-free assay, competition with immobilised ligand | 1 µM | remaining binding | 99% |
| Cc1ccc(C(=O)NCc2ccsc2)cc1C#Cc1cn(C(C)C)c2ncnc(N)c12 | ALK | enzyme activity, inhibitor | 1 µM | activity vs control | 103% |
| CN([C@@H]1CCc2c(CC(=O)O)c3ccccc3n2C1)S(=O)(=O)c1ccc(F)cc1 | ALK | cell-free assay, competition with immobilised ligand | 1 µM | remaining binding | 78% |
| N[C@H]1CCN(c2nccc(-c3cnn4ncccc34)n2)C1 | ALK | binding | 1 µM | remaining binding | 85% |
| CC/C(=N\NC(=O)NCc1cccc(O)c1)c1ccc(O)c(C)c1O | ALK L1196M | enzyme activity, inhibitor | 0.1 µM | inhibition | 3% |
| C=CC(=O)Nc1cc(Nc2nccc(Nc3cc(Cl)c(F)cc3C(C)(C)O)n2)c(OC)cc1N1CC[C@@H](N(C)C)C1 | ALK | enzyme activity, inhibitor | 1 µM | inhibition | 86% |
| Cc1ccc(C(=O)Nc2ccc(CN3CCN(C)CC3)c(C(F)(F)F)c2)cc1C#Cc1cnc2cccnn12 | ALK C1156Y | cell-free assay | 23.5 nM | remaining signal | 90% |
| Cc1ccc(NC(=O)c2ccc(CN3CCN(C)CC3)cc2)cc1Nc1nc(-c2cccnc2)cs1 | ALK | cell-free assay | 0.5 µM | remaining signal | 103% |
| CN1CC(Oc2cnc(C#N)cc2-c2ccn3nc(NC(=O)C4CC4)cc3c2)C1 | ALK | enzyme activity, inhibitor | 1 µM | inhibition | 0% |
| CNC(=O)c1cc(Oc2ccc(NC(=O)Nc3ccc(Cl)c(C(F)(F)F)c3)cc2)ccn1 | ALK | enzyme activity, inhibitor | 10 µM | inhibition | 45% |
| CCN(CC)CCNC(=O)c1c(C)[nH]c(/C=C2\C(=O)Nc3ccc(F)cc32)c1C | ALK | enzyme activity, inhibitor | 1 µM | remaining activity | 27% |
| COc1ccnn2ncc(-c3ccnc(N(C)C)n3)c12 | ALK C1156Y | binding | 1 µM | remaining binding | 100% |
| CC(=O)N1CCC(c2ccc(C(=O)NC3=NCCN3)cc2C(F)(F)F)CC1 | ALK L1196M | cell-free assay, competition with immobilised ligand | 1 µM | remaining binding | 70% |
| CC(C)c1ccc(NC(=O)c2cccs2)c(-c2nc3ccccc3[nH]c2=O)c1 | ALK | enzyme activity, inhibitor | 1 µM | activity vs control | 92% |
| O=C1Nc2ccc(Cl)cc2C1=Cc1cc(Cl)c(O)c(Cl)c1 | ALK | cell-free assay | 0.5 µM | remaining signal | 65.8% |
| CCc1ccccc1C(=O)Nc1n[nH]c2c(C)c(F)c(C3C(C#N)=C(C)N(C)C(C)=C3C#N)cc12 | ALK C1156Y | cell-free assay, competition with immobilised ligand | 1 µM | remaining binding | 100% |
| c1cnn2ncc(-c3ccnc(N4CCC45COC5)n3)c2c1 | ALK | binding | 1 µM | remaining binding | 78% |
| CN(C)C(=O)Cn1cc(-c2nc([C@@](C)(c3ccc(-c4cnc(N)nc4)cc3)C3CC3)no2)cn1 | ALK C1156Y | cell-free assay, competition with immobilised ligand | 1 µM | remaining binding | 98% |
| CCN(CC)c1ccc(C2=NNC(=O)CC2C)cc1[N+](=O)[O-] (stereo not shown) | ALK | enzyme activity, inhibitor | 10 µM | remaining activity | 110% |
| Cc1nc(N2CC[C@@H](O)C2)ncc1-c1cc(C(F)(F)F)cc2[nH]ncc12 | ALK | cell-free assay, competition with immobilised ligand | 1 µM | remaining binding | 81% |
| COc1cc2ncnc(Nc3ccc(Oc4ccccc4)cc3C)c2cc1OC | ALK | enzyme activity, inhibitor | 1 µM | inhibition | -2% |
